Measured values published in ChEMBL document CHEMBL5380783, “N-Substituted l-Iminosugars for the Treatment of Sanfilippo Type B Syndrome” (J Med Chem, 2023).
Calls of active or inactive are those of the source. The calls are words filed in the database; no cut-off is given here.

What was measured:
[1] = Antiproliferative activity against human CuFi cells upto 100 uM; assay type: toxicity, cell-based
Fibroblast [2] = test: Inhibition of heparan sulfate accumulation on cell membrane in MPS-1 patient derived human fibroblast cells at 40 uM incubated for 48 hrs by indirect immunofluorescence staining analysis; assay type: functional, cell-based
Outline: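 MPS I patient fibroblasts grown on coverslips with 40 μM compound for 48 h. Immunostained for HS (10E4) and Lamp1 with DAPI, imaged by confocal microscopy. Mean fluorescence intensity expressed relative to untreated cells, 50 random cells from three independent experiments.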

IB3-1 [3] = test: Cytotoxicity against human IB3-1 cells assessed as induction of apoptosis upto 100 uM; assay type: toxicity, cell-based; conditions: ib3-1, 100 µM
[4] = Cytotoxicity against human CuFi cells assessed as induction of apoptosis upto 100 uM; assay type: toxicity, cell-based
HaCaT [5] = test: Antiproliferative activity against human HaCaT cells upto 100 uM; assay type: toxicity, cell-based
SK-N-BE(2) [6] = test: Upregulation of NAGLU protein expression in human SK-NBE cells at 20 uM incubated for 24 hrs by western blot analysis; assay type: functional, cell-based
Outline: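 Western blot of control SK-NBE clone and NAGLU-shRNA SK-NBE clone (RPMI, 10% FBS, puromycin 0.7 μg/mL) after 24 h at 20 μM. Lysis, Bradford assay, 50 μg per lane, nitrocellulose transfer, anti-NAGLU antibody overnight at 4 °C, HRP secondary and ECL. GAPDH re-probe for loading.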

Fibroblast [7] = test: Inhibition of heparan sulfate accumulation on cell membrane in MPS-1 patient derived human fibroblast cells at 20 uM incubated for 48 hrs by indirect immunofluorescence staining analysis; assay type: functional, cell-based
Outline: (§1)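 HDFa, MPS IIIA, MPS IIIB and MPS I patient fibroblasts in DMEM, 10% FBS, grown 48 h on coverslips with 20 μM compound. Double immunostained for HS (10E4) and Lamp1 with DAPI, confocal imaging. Mean fluorescence intensity expressed relative to untreated cells (d-enantiomers: percent positive cells), 50 random cells from three experiments.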

Fibroblast [8] = test: Inhibition of heparan sulfate accumulation on cell membrane in Sanfilippo-B patient derived human fibroblast cells at 20 uM incubated for 48 hrs by indirect immunofluorescence staining analysis; assay type: functional, cell-based; outline: as §1
SK-N-BE(2) [9] = test: Inhibition of lysosomal defects in NAGLU-silenced human SK-NBE cell clones assessed as reduction in accumulation of enlarged LAMP1-positive lysosomal structures within the cytoplasm at 20 uM incubated for 48 hrs by LAMP1 staining based indirect immunofluorescence assay; assay type: functional
Outline: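 Control and NAGLU-silenced SK-NBE clones grown on coverslips with 20 μM compound for 48 h. Fixed in 3.7% formaldehyde, permeabilized with saponin/BSA buffer, stained with anti-Lamp1 or anti-HS 10E4 for 1 h, then Alexa secondaries. Confocal imaging with 63× objective. Scored as percent cells with enlarged Lamp1 structures or membrane HS, plus mean fluorescence intensity, over 50 random cells from three experiments.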

Fibroblast [10] = test: Inhibition of lysosomal defects in Sanfilippo-B patient derived human fibroblast cells assessed as dispersion of lysosomes all over the cytoplasm at 20 uM incubated for 48 hrs by LAMP1 staining based indirect immunofluorescence assay; assay type: functional, cell-based; outline: as §1
Fibroblast [11] = test: Effect on heparan sulfate changes in human fibroblast cells at 20 uM incubated for 48 hrs by indirect immunofluorescence staining analysis; assay type: functional, cell-based; outline: as §1
HeLa [12] = test: Upregulation of NAGLU protein expression in human HeLa cells at 20 uM incubated for 24 hrs by western blot analysis; assay type: functional, cell-based
HeLa [13] = test: Inhibition of heparan sulfate accumulation on cell membrane in human HeLa cells at 20 uM incubated for 48 hrs by indirect immunofluorescence staining analysis; assay type: functional, cell-based
Outline: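 HeLa cells grown 48 h with compound, then immunostained with anti-HS antibody 10E4 to gauge membrane HS.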

Fibroblast [14] = test: Inhibition of lysosomal defects in Sanfilippo-B patient derived human fibroblast cells assessed as reduction in accumulation of enlarged LAMP1-positive lysosomal structures within the cytoplasm at 20 uM incubated for 48 hrs by LAMP1 staining based indirect immunofluorescence assay; assay type: functional, cell-based; outline: as §1
[15] = tested on: Alpha-N-acetylglucosaminidase (Homo sapiens), P54802 [UNDEFINED MUTATION]; test: Nonactive chaperone activity against mutated NAGLU in Sanfilippo-B patient derived human fibroblast cells assessed as co-localization of NAGLU with lysosomes by measuring NAGLU/Lamp1-positive structures at 20 uM incubated for 48 hrs by indirect immunofluorescence staining based analysis; assay type: cell-based
Outline: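 HDFa and MPS IIIB fibroblasts, with or without (mock) 20 μM compound, for 48 h on coverslips. Co-stained for NAGLU and Lamp1 with DAPI, confocal imaging. NAGLU–lysosome co-localization quantified as mean fluorescence relative to untreated cells, 50 random cells from three experiments.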

HaCaT [16] = test: Cytotoxicity against human HaCaT cells assessed as induction of apoptosis upto 100 uM; assay type: toxicity, cell-based
HeLa [17] = test: Downregulation of EXT2 protein expression in human HeLa cells at 20 uM incubated for 24 hrs by western blot analysis; assay type: functional, cell-based
Fibroblast [18] = test: Inhibition of heparan sulfate accumulation on cell membrane in Sanfilippo-A patient derived human fibroblast cells at 20 uM incubated for 48 hrs by indirect immunofluorescence staining analysis; assay type: functional, cell-based; outline: as §1
IB3-1 [19] = test: Antiproliferative activity against human IB3-1 cells upto 100 uM; assay type: toxicity, cell-based; conditions: ib3-1, 100 µM
[20] = molecular target: T1, Alpha-N-acetylglucosaminidase (Homo sapiens) (UniProt P54802); test: Inhibition of NAGLU in human HDFa cells using 4-methylumbelliferyl-N-acetyl-alpha-D-glucosaminide as substrate upto 1 mM by fluorescence based analysis; assay type: cell-based
T1 sequence (whole entry): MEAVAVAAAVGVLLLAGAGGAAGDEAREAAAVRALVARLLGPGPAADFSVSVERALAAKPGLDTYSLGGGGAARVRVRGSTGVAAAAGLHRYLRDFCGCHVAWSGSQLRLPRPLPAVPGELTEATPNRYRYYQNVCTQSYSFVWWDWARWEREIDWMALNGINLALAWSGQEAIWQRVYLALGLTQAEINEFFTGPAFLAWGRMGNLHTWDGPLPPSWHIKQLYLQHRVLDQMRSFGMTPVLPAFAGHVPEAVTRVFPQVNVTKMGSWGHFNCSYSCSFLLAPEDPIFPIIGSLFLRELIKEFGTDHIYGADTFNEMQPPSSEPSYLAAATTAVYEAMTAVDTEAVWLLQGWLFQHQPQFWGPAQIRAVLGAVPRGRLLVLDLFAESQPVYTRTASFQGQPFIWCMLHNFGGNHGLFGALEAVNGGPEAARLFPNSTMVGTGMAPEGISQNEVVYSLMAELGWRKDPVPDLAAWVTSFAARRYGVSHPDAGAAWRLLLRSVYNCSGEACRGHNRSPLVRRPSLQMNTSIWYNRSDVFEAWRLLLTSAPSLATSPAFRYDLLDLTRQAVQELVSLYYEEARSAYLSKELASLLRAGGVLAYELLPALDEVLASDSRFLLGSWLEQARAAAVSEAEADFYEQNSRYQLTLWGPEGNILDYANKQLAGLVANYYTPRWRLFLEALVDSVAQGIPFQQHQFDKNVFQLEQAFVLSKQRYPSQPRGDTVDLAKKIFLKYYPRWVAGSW
Outline: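 HDFa fibroblast lysate (freeze–thaw, Lowry protein) incubated 2 h with 4-methylumbelliferyl-N-acetyl-α-D-glucosaminide (2 mM substrate solution) in Na-acetate buffer pH 4.5, compound added to the reaction up to 1 mM. Fluorogenic hydrolysis normalized per mg protein per hour.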

Compound	Activity [1]	inhibition (Fibroblast [2])	Activity (IB3-1 [3])	Activity [4]	Activity (HaCaT [5])	Activity (SK-N-BE(2) [6])	inhibition (Fibroblast [7])	inhibition (Fibroblast [8])	inhibition (SK-N-BE(2) [9])	inhibition (Fibroblast [10])	Activity (Fibroblast [11])	Activity (HeLa [12])	inhibition (HeLa [13])	inhibition (Fibroblast [14])	Activity [15]	Activity (HaCaT [16])	inhibition (HeLa [17])	inhibition (Fibroblast [18])	Activity (IB3-1 [19])	inhibition [20]
Cl.OC[C@H]1[C@H](O)[C@@H](O)[C@H](O)CN1CCCCCOCC12CC3CC(CC(C3)C1)C2	Non-Toxic	Active	Non-Toxic	Non-Toxic	Non-Toxic	Active	inactive	Active	Active	Active	inactive	Active	Active	Active	Active	Non-Toxic	inactive	Active	Non-Toxic	inactive
Cl.OC[C@@H]1NC[C@@H](O)[C@H](O)[C@H]1O	Non-Toxic	Active	Non-Toxic	Non-Toxic	Non-Toxic	Active	inactive	Active	Active	Active	inactive	Active	Active	Active	Active	Non-Toxic	Active	Active	Non-Toxic	inactive
CCCCN1C[C@@H](O)[C@H](O)[C@@H](O)[C@@H]1CO.Cl	Non-Toxic	Active	Non-Toxic	Non-Toxic	Non-Toxic	Active	inactive	Active	Active	Active	inactive	Active	Active	Active	Active	Non-Toxic	Active	Active	Non-Toxic	inactive
COCCCCCCCCCN1C[C@@H](O)[C@H](O)[C@@H](O)[C@@H]1CO.Cl	Non-Toxic	Active	Non-Toxic	Non-Toxic	Non-Toxic	Active	inactive	Active	Active	Active	inactive	Active	Active	Active	Active	Non-Toxic	inactive	Active	Non-Toxic	inactive
